pIC50: −log10 of the molar value. Values joined by “and” are separate entries in the source; they are usually repeats but may differ in a detail not shown here. Equal entries are not always repeated. Structures can show the parent of a compound that is named as a salt. Where two headings read alike, the source gives them in different places. Each block holds one molecule with its values, some of them ahead of it.
Assays:
[1] = Metabolite profiling in plasma AUC pool by LC-AMS; assay type: in vivo, human; conditions: average, AMS radiodetection
Procedure, shortened: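 A per-subject plasma AUC pool (Hamilton method) covered at least the last quantifiable time point. Plasma (5 g) was precipitated twice with acetonitrile, evaporated and resuspended in DMSO:acetonitrile:water 20:20:60. LC fractions were measured by AMS, with carbon content in duplicate. Peaks were assigned against spiked synthetic standards (UV 250 nm). Extraction recovery compared pool versus supernatant and reconstituted-extract radioactivity.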

[2] = assay type: in vivo, human; conditions: for Tlag / Tmax: median (minimum - maximum); for Tmax: t max
Procedure, shortened: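 Plasma was precipitated with acetonitrile plus internal standards, vortexed and centrifuged. Supernatant was diluted with water for validated LC-MS/MS of parent and metabolites, with quantification limit 10 ng/mL and calibration curves and QC samples in every batch. Noncompartmental analysis per subject gave geometric mean (%CV) parameters, with tmax as median (min–max).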

[3] = test system: COMT; conditions: cited from earlier work; for pIC50: read-out: IC50 against COMT
[4] = cited from earlier work
[5] = Metabolite profiling in urine and faeces by LC-MS and off-line radiodetection; assay type: in vivo, human
Procedure, shortened: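 Urine was pooled per subject to ≥80% of recovered radioactivity and concentrated. Faeces were pooled to >90% of excreted radioactivity, plus cross-subject 48-72 h and 96-120 h pools; these were acetonitrile-extracted, dried and reconstituted in acetonitrile:water 20:80. Analysis used accurate-mass LC-MS (± switching, 70 000 resolution, 100-800 amu; HCD MS/MS 17 500) with off-line radiodetection, reported as % administered radioactivity.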

[6] = cited from earlier work; remark: listed apart in the source
[7] = cited from earlier work; remark: listed apart in the source
[8] = rat; cited from earlier work
[9] = nonhuman primate [NHP]; cited from earlier work
[10] = male, human, plasma, oral, 100 mg

SMILES: COc1c(O)cc(-c2nc(-c3c(C)c(Cl)c(C)[n+]([O-])c3Cl)no2)cc1[N+](=O)[O-] [BIA 9‐1104, 2,5-dichloro-3-(5-(3-hydroxy-4-methoxy-5-nitrophenyl)-1,2,4-oxadiazol-3-yl)-4,6-dimethylpyridine 1-oxide]
% of total circulating radioactivity [1]: 6.59% | pIC50 [3]: 6.37

SMILES: Cc1c(Cl)c(C)[n+]([O-])c(Cl)c1-c1noc(-c2cc(O)c(O)c([N+](=O)[O-])c2)n1 [opicapone, 2,5‐dichloro‐3‐(5‐[3,4‐dihydroxy‐5‐nitrophenyl]‐1,2,4‐oxadiazol‐3‐yl)‐4,6‐dimethylpyridine 1‐oxide, reference compound]
AUC(0-inf) [2, 10]: 1890 ng·h/mL | AUC(0-t) [2, 10]: 1830 ng·h/mL | Cmax [2, 10]: 600 ng/mL | half-life [2, 10]: 1 h | Tmax [2, 10]: 2 h | Tlag ([2]; plasma): 0.250 (0.250‐0.500) h | % of total circulating radioactivity [1]: 12.1% | % of the administered radioactivity excreted in faeces ([5]; average, pooled faeces): 22.32% | unchanged parent observed in urine ([5]; in vivo): Only trace amounts | cytotoxicity [6]: not to induce cytotoxicity | dose proportionality of the pharmacokinetic profile [7]: dose‐proportional up to 1200 mg | fraction of the dose recovered in faeces [8]: more than 70% | fraction of the dose recovered in faeces [9]: more than 70%

SMILES: COc1c(OS(=O)(=O)O)cc(-c2nc(-c3c(C)c(Cl)c(C)[n+]([O-])c3Cl)no2)cc1[N+](=O)[O-].c1ccncc1 [BIA 9‐4584, pyridin-1-ium 5-(3-(2,5-dichloro-4,6-dimethyl-1-oxidopyridin-3-yl)-1,2,4-oxadiazol-5-yl)-2-methoxy-3-nitrophenyl sulfate]
% of total circulating radioactivity [1]: 2.30%

SMILES: COc1cc(-c2nc(-c3c(C)c(Cl)c(C)[n+]([O-])c3Cl)no2)cc([N+](=O)[O-])c1O [BIA 9‐1101, 2,5-dichloro-3-(5-(4-hydroxy-3-methoxy-5-nitrophenyl)-1,2,4-oxadiazol-3-yl)-4,6 dimethylpyridine 1-oxide]
% of total circulating radioactivity [1]: 0.39%

SMILES: Cc1nc(Cl)c(-c2noc(-c3cc(O)c(O)c([N+](=O)[O-])c3)n2)c(C)c1Cl [BIA 9‐1079, 5-(3-(2,5-dichloro-4,6-dimethylpyridin-3-yl)-1,2,4-oxadiazol-5-yl)-3-nitrobenzene-1,2-diol]
plasma concentration ([2]; below the limit of quantification in almost all time points): < 10 ng/mL | pIC50 [3]: 6.89

Second part, led by results:

% of total circulating radioactivity [1]: 3.72%
SMILES: COc1c(O)cc(-c2nc(-c3c(C)c(Cl)c(C)[n+]([O-])c3SC[C@H](N)C(=O)O)no2)cc1[N+](=O)[O-].Cl [BIA 9‐5049, (R)-2-((2-amino-2-carboxyethyl)thio)-5-chloro-3-(5-(3-hydroxy-4-methoxy-5-nitrophenyl)-1,2,4-oxadiazol-3-yl)-4,6-dimethylpyridine 1-oxide hydrochloride]

AUCt ([2]; plasma, geometric mean (% CV)): 8120 (75.7) ng.h/ml | C max ([2]; plasma, geometric mean (% CV)): 115(48.7) ng/ml | Tlag ([2]; plasma): 1.05 (1.00‐2.00) h | % of total circulating radioactivity [1]: 58.6%
SMILES: Cc1c(Cl)c(C)[n+]([O-])c(Cl)c1-c1noc(-c2cc(OS(=O)(=O)O)c(O)c([N+](=O)[O-])c2)n1 [BIA 9‐1103, 5-(3-(2,5-dichloro-4,6-dimethyl-1-oxidopyridin-3-yl)-1,2,4-oxadiazol-5-yl)-2-hydroxy-3-nitrophenyl sulfate]
pharmacological activity on COMT [3]: pharmacologically inactive on COMT | pharmacological activity on COMT ([3]; listed as 3‐O‐sulfate‐opicapone): pharmacologically inactive | binding to plasma proteins [4]: more than 98%

% of total circulating radioactivity [1]: 2.96%
SMILES: COc1cc(-c2nc(-c3c(C)c(Cl)c(C)[n+]([O-])c3Cl)no2)cc([N+](=O)[O-])c1O [BIA 9‐1100, 2,5-dichloro-3-(5-(4-hydroxy-3-methoxy-5-nitrophenyl)-1,2,4-oxadiazol-3-yl)-4,6-dimethylpyridine 1-oxide]

AUC(0-t) [2, 10]: 75 ng·h/mL | Cmax [2, 10]: 33.6 ng/mL | Tmax [2, 10]: 2 h | Tlag ([2]; plasma): 0.75 (0.500‐2.00) h | % of the administered radioactivity in urine ([5]; average, pooled urine): 1.72% and < 2%
SMILES: Cc1c(Cl)c(C)[n+]([O-])c(Cl)c1-c1noc(-c2cc(O[C@@H]3O[C@H](C(=O)O)[C@@H](O)[C@H](O)[C@H]3O)c(O)c([N+](=O)[O-])c2)n1 [BIA 9‐1106, 3-(5-(3-((2S,3R,4S,5S,6S)-6-carboxy-3,4,5-trihydroxytetrahydro-2H-pyran-2-yloxy)-4-hydroxy-5-nitrophenyl)-1,2,4-oxadiazol-3-yl)-2,5-dichloro-4,6-dimethylpyridine 1-oxide]

Source: publication PMC9546099 (British Journal of Clinical Pharmacology, 2022)
